pIC50, pKd: −log10 of the molar value. Activity calls are given as the source filed them. The calls are words filed in the database; no cut-off is given here.
How the values were obtained:
[1] = target: T1, Alpha-ketoglutarate-dependent dioxygenase FTO (Homo sapiens, UniProt Q9C0B1); assay: Inhibition of FTO (unknown origin) (31 to 505 residues) expressed in Escherichia coli BL21 (DE3) cells assessed as reduction in 3-meT substrate demethylation by measuring demethylation ratio at 80 uM incubated for 17 hrs at 16 degC by HPLC method; set-up: scale not given: the % may be the effect or the level left
Method in brief: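 Preliminary screen with FTO and 3meT substrate (0.1 mg/mL stock) in MES, FeSO4, αKG and L-ascorbate; inhibitor added from a 4 mM DMSO stock, with DMSO alone as control. Incubated 17 h at 16 °C, centrifuged, then analysed by C18 reverse-phase HPLC (water/methanol gradient). Demethylated fraction of substrate reported.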
Target sequence in this assay (Q9C0B1 whole entry, looked up, the tested form may be a part): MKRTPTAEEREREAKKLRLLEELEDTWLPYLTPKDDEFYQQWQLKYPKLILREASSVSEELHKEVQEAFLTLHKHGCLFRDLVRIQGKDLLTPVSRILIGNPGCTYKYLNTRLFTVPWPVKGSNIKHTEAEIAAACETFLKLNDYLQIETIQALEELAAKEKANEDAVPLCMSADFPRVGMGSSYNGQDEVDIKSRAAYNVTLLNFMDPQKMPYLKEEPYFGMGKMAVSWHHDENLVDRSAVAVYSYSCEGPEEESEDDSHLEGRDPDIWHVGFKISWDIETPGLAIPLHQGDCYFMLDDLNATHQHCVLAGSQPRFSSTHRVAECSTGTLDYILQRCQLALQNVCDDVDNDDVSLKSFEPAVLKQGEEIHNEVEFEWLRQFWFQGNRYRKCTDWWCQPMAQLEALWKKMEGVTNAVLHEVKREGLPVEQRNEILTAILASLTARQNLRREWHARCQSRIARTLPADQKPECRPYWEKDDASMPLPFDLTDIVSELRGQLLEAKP

[2] = target: T1, Alpha-ketoglutarate-dependent dioxygenase FTO; assay: Binding affinity to FTO (unknown origin) (31 to 505 residues) expressed in Escherichia coli BL21 (DE3) by ITC method
Method in brief: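 ITC at 25 °C. Cell contained 140 μM FTO (residues 31–505, His/Ni-resin and ion-exchange purified from E. coli BL21(DE3) after IPTG induction) in 25 mM HEPES pH 7.5, 100 mM NaCl, 10 mM β-mercaptoethanol, 10% DMSO. Titrant was the same buffer with 1.5 mM ligand, given as one 0.4 μL then 2.0 μL injections every 150 s at 750 rpm. Buffer-only dilution heats subtracted before fitting Kd.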
Target sequence in this assay (Q9C0B1 whole entry, the tested form may be a part): as the sequence (Q9C0B1 whole entry, looked up, the tested form may be a part) above

[3] = Cytotoxicity against mouse 3T3L1 cells assessed as effect on cell morphology at 1 to 20 uM incubated for 8 days; format: cell-based; conditions: 3t3-l1, 192 h
Method in brief: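 3T3-L1 preadipocytes were exposed to 1, 10 or 20 μM for 8 days. Cell health was judged from morphology.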

[4] = target: Alpha-ketoglutarate-dependent dioxygenase FTO (Mus musculus) (UniProt Q8BGW1); assay: Inhibition of FTO in mouse 3T3L1 cells increase in […] m6A modified mRNA levels at 10 uM incubated for 48 hrs by dot blot method; format: cell-based; conditions: 3T3-L1
Method in brief: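 3T3-L1 preadipocytes stably transfected with empty pcDNA3.1, WT-FTO or R96Q-FTO were grown in high-glucose DMEM/10% FBS. Post-confluent cells were differentiated 48 h with insulin, dexamethasone and IBMX, then given 10 μM compound plus insulin for 48 h. mRNA m6A was quantified as relative integrated optical density; mean ± SEM, n = 4.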

[5] = test system: Alpha-ketoglutarate-dependent dioxygenase FTO (Homo sapiens), Q9C0B1 [R96Q]; conditions: 3T3-L1, 10 uM
[6] = target: T1, Alpha-ketoglutarate-dependent dioxygenase FTO; conditions: BL21-DE3, 80 uM
Target sequence in this assay (Q9C0B1 whole entry, looked up, the tested form may be a part): as above

[7] = target: T1, Alpha-ketoglutarate-dependent dioxygenase FTO; conditions: 3T3-L1, 10 uM
Target sequence in this assay (Q9C0B1 whole entry, looked up, the tested form may be a part): as above

[8] = target: T1, Alpha-ketoglutarate-dependent dioxygenase FTO; assay: biochemical
Target sequence in this assay (Q9C0B1 whole entry, the tested form may be a part): as the sequence (Q9C0B1 whole entry, looked up, the tested form may be a part) above

Alpha-ketoglutarate-dependent dioxygenase FTO (Homo sapiens), Q9C0B1 [R96Q], sequence (Q9C0B1 whole entry R96Q): as the sequence (Q9C0B1 whole entry, looked up, the tested form may be a part) above, with R96Q counted along it
Alpha-ketoglutarate-dependent dioxygenase FTO (Mus musculus), sequence (Q8BGW1 whole entry): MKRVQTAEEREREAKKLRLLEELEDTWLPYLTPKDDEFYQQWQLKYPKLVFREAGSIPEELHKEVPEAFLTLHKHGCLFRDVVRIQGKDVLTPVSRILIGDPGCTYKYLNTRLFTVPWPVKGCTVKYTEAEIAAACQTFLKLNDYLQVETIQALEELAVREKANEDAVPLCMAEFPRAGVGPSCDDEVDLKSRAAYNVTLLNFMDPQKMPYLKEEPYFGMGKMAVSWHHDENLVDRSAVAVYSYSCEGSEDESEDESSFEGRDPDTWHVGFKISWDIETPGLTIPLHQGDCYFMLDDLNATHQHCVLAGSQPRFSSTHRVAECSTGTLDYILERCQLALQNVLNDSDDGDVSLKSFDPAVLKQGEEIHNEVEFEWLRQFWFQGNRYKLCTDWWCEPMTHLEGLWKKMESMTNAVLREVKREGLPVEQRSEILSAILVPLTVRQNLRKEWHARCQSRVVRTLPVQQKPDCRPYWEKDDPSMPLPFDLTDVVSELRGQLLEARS

SMILES | Activity [1] | further results
O=C(Nc1cc(Cl)c(O)cc1O)C1(c2ccc(Cl)cc2)CCC1 | 29.2% | –
O=C(Nc1cc(Cl)c(O)cc1O)C1(c2cc(C(F)(F)F)cc(C(F)(F)F)c2)CCC1 | 61.9% | –
O=C(Nc1cc(Cl)c(O)cc1O)C1(c2cccc(Oc3ccccc3)c2)CCC1 | 17.3% | –
O=C(Nc1cc(Cl)c(O)cc1O)C1(c2cccc3ccccc23)CCC1 | 39% | –
CCCCc1ccc(C2(C(=O)Nc3cc(Cl)c(O)cc3O)CCC2)cc1 | 22.2% | –
O=C(Nc1cc(Cl)c(O)cc1O)C1(c2cccc(Cl)c2)CCC1 | 16.9% | –
O=C(Nc1cc(Cl)c(O)cc1O)C1(c2ccc(O)cc2)CCC1 | 17.8% | –
O=C(Nc1cc(Cl)c(O)cc1O)C1(c2cccc(O)c2)CCC1 | 25.8% | –
O=C(Nc1cc(Cl)c(O)cc1O)C1(c2ccccc2)CCC1 | 14.4% | pKd [2]: 4.89; Activity [3]: Non-toxic; inhibition [4]: Active; inhibition [5]: Active; inhibition [6]: Dose-dependent effect; inhibition [7]: Active; pIC50 [8]: 5.31
O=C(Nc1cc(Cl)c(O)cc1O)C1(c2cccc(C(F)(F)F)c2)CCC1 | 29.8% | –
O=C(Nc1cc(Cl)c(O)cc1O)C1(c2c(Cl)cccc2Cl)CCC1 | 15.4% | –
CCCCc1cccc(C2(C(=O)Nc3cc(Cl)c(O)cc3O)CCC2)c1 | 18.2% | –
O=C(Nc1cc(Cl)c(O)cc1O)C1(c2c(F)cccc2F)CCC1 | 15.2% | –
O=C(Nc1cc(Cl)c(O)cc1O)C1(c2ccccc2Cl)CCC1 | 16.9% | –
O=C(Nc1cc(Cl)c(O)cc1O)C1(c2ccc(Br)cc2)CCC1 | 31.3% | –
O=C(Nc1cc(Cl)c(O)cc1O)C1(c2ccccc2Br)CCC1 | 21.6% | –
O=C(Nc1cc(Cl)c(O)cc1O)C1(c2cccc(Br)c2)CCC1 | 18.7% | –
O=C(Nc1cc(Cl)c(O)cc1O)C1(c2ccc3ccccc3c2)CCC1 | 18.4% | –
O=C(Nc1cc(Cl)c(O)cc1O)C1(c2ccc([N+](=O)[O-])cc2)CCC1 | 46.9% | –
O=C(Nc1cc(Cl)c(O)cc1O)C1(c2ccc([N+](=O)[O-])cc2[N+](=O)[O-])CCC1 | 26.1% | –
